Data on 167 variants can be found in the RNAGym collection of RNA variant scans (doi:10.1126/science.aae0568).

Variants at the floor of the assay were thinned out.

The labels stand for the following.
B1: tRNA (parent)
chain: GUUCCGUUGGCGUAAUGGUAACGCGUCUCCCUCCUAAGGAGAAGACUGCGGGUUCGAGUCCCGUACGGAACG

This data set covers variants of B1. The experiment in a line: yeast fitness relative to wild type (ratio to wild type); higher = fitter; tRNA-Arg(CCU), competitive growth, 37 C, YPD. In short, it runs like this: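 Amplicons of the tRNA-Arg(CCU) gene were sequenced, 100-nucleotide paired-end, from the start population and from each end population of a pooled yeast competition. The competition, in six parallel replicates, lasted 24 hours in YPD at 37°C. Fitness relative to wild type was calculated from changes in genotype frequencies. Genotypes had to have ≥ 100 starting reads, and estimates < 0.5 were set to 0.5.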
Consider G12C C62U A70U, for which the yeast fitness came to 0.606.

Turning to G9C C33A A43C, the yeast fitness was ≤ 0.5.

As to A57C G67A, the yeast fitness is 0.504.

With G12C U47A G68C, the yeast fitness worked out at 0.533.

C4A U13G A40G A45U U47A: the yeast fitness is ≤ 0.5.

Regarding C27G C30G A43C, the yeast fitness was ≤ 0.5.

On to G68C A69C, for which the yeast fitness was determined as 0.786.

For C29G A69C, the yeast fitness came out at 0.628.

Turning to C5G C27U C29G, the yeast fitness was ≤ 0.5.

For the variant G18C A21U C24U U28A, the yeast fitness came out at 0.629.

As for A43G G52C C55A C61A, the yeast fitness is ≤ 0.5.

Consider C29A A42G C61G, for which the yeast fitness is 0.533.

For the variant G6C C62A G67C, the yeast fitness is ≤ 0.5.

With A15C A36G C49U, the yeast fitness worked out at 0.533.

Consider C5G U47C U59A, for which the yeast fitness was ≤ 0.5.

For A21G A36G A42U A57G, the yeast fitness is ≤ 0.5.

Turning to C24A G63A U64A, the yeast fitness is ≤ 0.5.

Turning to C4G G6A A21C, the yeast fitness was 0.701.

As for C22U A36C C55U U59A, the yeast fitness was ≤ 0.5.

As for G6A C22U A40C A69U, the yeast fitness amounted to 0.63.

Take C24U C66U A69C: the yeast fitness amounted to 0.568.

On to A15U A40U C49U, for which the yeast fitness came out at 0.599.

Regarding C4U C30A A36G, the yeast fitness was 0.839.

Regarding C4G U8C U16A A21C C24G A37U C55U, the yeast fitness was ≤ 0.5.

With G9A G12U A14U C31G A69U, the yeast fitness is ≤ 0.5.

For U7A U16A, the yeast fitness was 0.743.

On to C5G G23A C34A, for which the yeast fitness worked out at 0.723.

Consider A15G C29A G58A, for which the yeast fitness was 0.57.

Take G44C G50C A57G A69U: the yeast fitness is ≤ 0.5.

As to G51A C61U, the yeast fitness turned out to be 1.11.

Regarding G6C A37U A43U, the yeast fitness came out at 0.525.

Turning to A36C C49G C61G C62G, the yeast fitness was ≤ 0.5.

In the case of G18C C29U A69C, the yeast fitness is ≤ 0.5.

On to C5G G10C G52A A69U, for which the yeast fitness was ≤ 0.5.

For A20U C29U C30U U59A, the yeast fitness was found to be 0.636.

With U19C A42U G68C, the yeast fitness was ≤ 0.5.

C22G C29G A43G G63U: the yeast fitness was ≤ 0.5.

Take C4G A40C C49G C55G A69U: the yeast fitness was ≤ 0.5.

As to U28G A36U C46U C61U, the yeast fitness was ≤ 0.5.

As for A42G U54C A65U, the yeast fitness is ≤ 0.5.

As for A14U A37G G44C A45C G50A C55G C66A, the yeast fitness worked out at 0.539.

Turning to U28G G50U C60G, the yeast fitness is ≤ 0.5.

As for G6C G10C, the yeast fitness is 0.649.

Take A21U C31U: the yeast fitness was determined as 0.717.

As for C4A C11A, the yeast fitness was found to be 0.6.

Take U8A U19C: the yeast fitness was determined as 0.805.

In the case of C5U A15C A21U, the yeast fitness is ≤ 0.5.

Turning to G9C C22G C30U, the yeast fitness amounted to 0.648.

Consider U2A G9A A45C, for which the yeast fitness was determined as 0.682.

Take G51A U59A C61U G67A: the yeast fitness is ≤ 0.5.

On to U16C A21G A40C A42U C46U C49U G51A A70G, for which the yeast fitness is ≤ 0.5.

U19G A20U G56A: the yeast fitness was 0.789.

Take C30G A45C: the yeast fitness worked out at 0.669.

U16A U26C A70U: the yeast fitness came out at 0.558.

Turning to A37C G67C, the yeast fitness turned out to be 0.846.

Take C49A C66U: the yeast fitness was found to be 0.641.

As to C60G C62G A70G, the yeast fitness was ≤ 0.5.

In the case of C31U G63A A69C, the yeast fitness was determined as 0.748.

Turning to C5G C33A G41C A65C, the yeast fitness is ≤ 0.5.

With A21G C29G C55U A69C, the yeast fitness is ≤ 0.5.

Regarding G38C A43U, the yeast fitness is 0.769.

G9C U19C C24U C27A G68A: the yeast fitness is ≤ 0.5.

For C11U G41A A42G A70U, the yeast fitness was ≤ 0.5.

As for G41A G51A A70C, the yeast fitness is 0.542.

A21G C30G G67U: the yeast fitness is ≤ 0.5.

As to C5U U7A C30A G56C C66G, the yeast fitness was ≤ 0.5.

C46G C49U G68C: the yeast fitness worked out at 0.653.

Turning to G18A A57G A69U, the yeast fitness is ≤ 0.5.

Regarding C4U C62A, the yeast fitness was determined as 0.85.

C5A A69G: the yeast fitness turned out to be 0.908.

Take U7C U28A C34U C61U: the yeast fitness is ≤ 0.5.

In the case of U3C C22A, the yeast fitness is 0.79.

Regarding C22U C33G C34A A43C C55U, the yeast fitness is ≤ 0.5.

G12C A15G G44C A57U: the yeast fitness was found to be 0.69.

In the case of U2A U28C G39A C62U A65U, the yeast fitness is ≤ 0.5.

For the variant A15U G23U C24G, the yeast fitness was ≤ 0.5.

With A14G A15U C30G, the yeast fitness was ≤ 0.5.

For the variant A14G U19A C34U, the yeast fitness is ≤ 0.5.

For the variant U2G G25C G52A, the yeast fitness was ≤ 0.5.

Consider C11U C22U A40C, for which the yeast fitness came to 0.558.

Regarding G41A A65G, the yeast fitness came to 0.934.

For the variant A14G C22U, the yeast fitness amounted to 0.783.

Regarding G38C U54A, the yeast fitness turned out to be 0.615.

Turning to G39C G50C, the yeast fitness worked out at 0.575.

With G67A A70C, the yeast fitness came out at 0.901.

Take G10A A15C A45C C49G G67U A69C: the yeast fitness was ≤ 0.5.

A14U G67U: the yeast fitness is 0.562.

Take C27U G51C C61G: the yeast fitness was ≤ 0.5.

For the variant U28G G51A C62G, the yeast fitness was ≤ 0.5.

For the variant C4A A21C C22U G50C, the yeast fitness worked out at 0.617.

Turning to G18U U26A A69U, the yeast fitness is ≤ 0.5.

As for A20C A40U, the yeast fitness came out at 0.855.

On to U2G C5A U19A C30G A43C, for which the yeast fitness was ≤ 0.5.

In the case of A21C G25C U26G A70C, the yeast fitness is ≤ 0.5.

Consider U47C G67A, for which the yeast fitness turned out to be 0.874.

U2C C49U C62U: the yeast fitness turned out to be 0.521.

In the case of G9A G39C A43C A57C, the yeast fitness is ≤ 0.5.

Regarding A42G C49G U54C, the yeast fitness was found to be 0.536.

Take U7G A14G U59A: the yeast fitness was found to be 0.542.

As to U3G C5U U32A C33U, the yeast fitness came out at 0.595.

For the variant A36U C61G, the yeast fitness came out at 0.698.

C27G A42C C62G: the yeast fitness is 0.561.

C5A G18A G25A C31U: the yeast fitness is ≤ 0.5.

On to A15C G17A G68A, for which the yeast fitness is ≤ 0.5.

For the variant U26A A45G U54C, the yeast fitness worked out at 0.52.

Regarding A21G A40C A42U C46U C49U G51A A65C, the yeast fitness was 0.732.

Turning to A70U, the yeast fitness turned out to be 1.02.

C4G U28C A69U: the yeast fitness turned out to be 0.568.

In the case of U32C G67U A69C, the yeast fitness was ≤ 0.5.

On to C27U U28G C33G A36G, for which the yeast fitness is ≤ 0.5.

Regarding U26C G52A A70C, the yeast fitness was ≤ 0.5.

As to U3A G12A C24G C29U A36G, the yeast fitness was ≤ 0.5.

Take U2C U54G: the yeast fitness turned out to be 0.657.

With A20U U28A G38C A40G U59C, the yeast fitness came to 0.637.

In the case of A14U A43U A45G G68A, the yeast fitness is ≤ 0.5.

For the variant A42U G58U G68C, the yeast fitness was ≤ 0.5.

Turning to G12C G17A C49U U59C, the yeast fitness was ≤ 0.5.

Take G12A U13C A42U: the yeast fitness came out at 0.561.

As to U35A G52A U59C C66A G67A, the yeast fitness was ≤ 0.5.

In the case of U13A C34G U54A, the yeast fitness turned out to be 0.609.

Regarding G12C A20U C22G G50A C61A, the yeast fitness turned out to be 0.567.

As for C11G U28C G67C, the yeast fitness is ≤ 0.5.

On to C29G C33U U47C, for which the yeast fitness is ≤ 0.5.

As to U54C A57C, the yeast fitness stood at 0.619.

Turning to C29G C46A U59C, the yeast fitness was 0.546.

With C5A A15U C24G, the yeast fitness was ≤ 0.5.

Turning to G17A C33G, the yeast fitness was ≤ 0.5.

As to U13A C46A G48C, the yeast fitness was found to be 1.08.

For the variant U2A G12A, the yeast fitness was found to be 0.886.

In the case of A14G C27A A37C G44A, the yeast fitness turned out to be 0.563.

Consider G17A C49A, for which the yeast fitness was determined as 0.677.

For the variant A21U U32A, the yeast fitness amounted to 0.643.

Consider A14G C27U C33U U35C, for which the yeast fitness is ≤ 0.5.

Regarding G17A U19C C34A A40G C66U, the yeast fitness is ≤ 0.5.

As for C5G G68A, the yeast fitness stood at 0.716.

Consider G6C G50A G67A, for which the yeast fitness was found to be 0.606.

On to G25A U26A C55G G68C A69G, for which the yeast fitness was ≤ 0.5.

Regarding U7C A20C C34A G63C, the yeast fitness was ≤ 0.5.

Take C22U C30U C49G: the yeast fitness amounted to 0.556.

Turning to C30U C33U A57G C60A, the yeast fitness is ≤ 0.5.

With U7A G17C C24G C29A G48C, the yeast fitness is ≤ 0.5.

As to U7C C30U C34A A57U C66A, the yeast fitness worked out at 0.555.

On to G18A C34U A40G C66G, for which the yeast fitness was ≤ 0.5.

Consider U8A A15U A21G C34A A37G, for which the yeast fitness came to 0.51.

C11U C61U: the yeast fitness was 0.827.

On to G41U C66U, for which the yeast fitness is 0.845.

Consider U35C A42G, for which the yeast fitness worked out at 0.761.

For the variant A36G A43C A45G, the yeast fitness worked out at 0.906.

Regarding C22G A36C U47A A69C, the yeast fitness was ≤ 0.5.

U7C C27U A45C: the yeast fitness came out at 0.609.

As for A21C G25C U26G U59A, the yeast fitness was ≤ 0.5.

As for C27A C31G C61U, the yeast fitness worked out at 0.669.

With C5U A21G C22G A43U, the yeast fitness was determined as 0.533.

Regarding C34A C49U G51C C61U, the yeast fitness is ≤ 0.5.

As for C4U A15U U53A C62A, the yeast fitness is ≤ 0.5.

G18A C29U C31A A65G: the yeast fitness is ≤ 0.5.

Take G9C A42C A69C: the yeast fitness was 0.564.

As to C30U A45C, the yeast fitness stood at 0.72.

C4U C27U G56A: the yeast fitness came out at 0.694.

Turning to C5G A15G U16A A20G U28A C30A C33A A36U A70U, the yeast fitness is ≤ 0.5.

Consider C11A C27G U35A A43U, for which the yeast fitness is ≤ 0.5.

Consider C31U C60G, for which the yeast fitness was found to be 0.696.

On to G38C C49G U54G, for which the yeast fitness was determined as 0.621.

As for G56C G67U, the yeast fitness was determined as 0.524.

In the case of G9C A20U U28A C62U, the yeast fitness is ≤ 0.5.

Take C4U U13C C30G G48U A70U: the yeast fitness is ≤ 0.5.

C4G U35A: the yeast fitness came out at 0.772.
